Test results reported in ChEMBL document CHEMBL3244395, “Antimycotic imidazoles. 2. Synthesis and antifungal properties of esters of 1-[2-hydroxy(mercapto)-2-phenylethyl]-1H-imidazoles” (J Med Chem, 1978).
Activity calls are given as the source filed them. No cut-off for these calls is given here.

Tests used:
Epidermophyton floccosum = assay: Antifungal activity against Epidermophyton floccosum assessed as lowest concentration required for total inhibition broth dilution assay; assay type: functional; settings: read-out: MIC100
Summary of the method: (§1)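 Broth dilution against dermatophytes, C. albicans ATCC 10231 and 14053, and C. neoformans. The end point is the lowest concentration with total inhibition. "<" marks the lowest level tested, and ">" marks partial growth at that dilution.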

[1] = Lipophilic-hydrophilic balance, Rm of the compound assessed as change in compound Rm to miconazole Rm by reverse-phase TLC method; assay type: physicochemical; settings: silicone oil-impregnated silica gel, MeCN-H2O-AcOH
Staphylococcus aureus = assay: Antibacterial activity against Staphylococcus aureus ATCC 12600 assessed as lowest concentration required for total inhibition by broth microdilution assay; assay type: functional; settings: for MIC: read-out: MIC100
Summary of the method: (§2)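 Broth microdilution against the listed ATCC […] strains. The value is the lowest concentration giving total inhibition. "<" marks the lowest level tested, and ">" marks partial growth at that dilution.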

[2] = test system: Trichophyton mentagrophytes; assay: Antifungal activity against Trichophyton mentagrophytes assessed as lowest concentration required for total inhibition broth dilution assay; assay type: functional; settings: read-out: MIC100; summary of the method: as §1
Nannizzia gypsea = assay: Antifungal activity against Microsporum gypseum assessed as lowest concentration required for total inhibition broth dilution assay; assay type: functional; settings: read-out: MIC100; summary of the method: as §1
Candida albicans [3] = assay: Antifungal activity against Candida albicans ATCC 14053 assessed as lowest concentration required for total inhibition by broth dilution assay; assay type: functional; settings: read-out: MIC100; summary of the method: as §1
[4] = test system: Erysipelothrix rhusiopathiae; assay: Antibacterial activity against Erysipelothrix insidiosa ATCC 19414 assessed as lowest concentration required for total inhibition by broth microdilution assay; assay type: functional; settings: for MIC: read-out: MIC100; summary of the method: as §2
Cutibacterium acnes = assay: Antibacterial activity against Corynebacterium acnes ATCC 11828 assessed as lowest concentration required for total inhibition by broth microdilution assay; assay type: functional; settings: for MIC: read-out: MIC100; summary of the method: as §2
Cryptococcus neoformans = assay: Antifungal activity against Cryptococcus neoformans assessed as lowest concentration required for total inhibition by broth dilution assay; assay type: functional; settings: read-out: MIC100; summary of the method: as §1
Enterococcus faecalis = assay: Antibacterial activity against Streptococcus faecalis ATCC 14506 assessed as lowest concentration required for total inhibition by broth microdilution assay; assay type: functional; settings: for MIC: read-out: MIC100; summary of the method: as §2
Pasteurella multocida = assay: Antibacterial activity against Pasteurella multocida ATCC 19427 assessed as lowest concentration required for total inhibition by broth microdilution assay; assay type: functional; settings: for MIC: read-out: MIC100; summary of the method: as §2
Candida albicans [5] = assay: Antifungal activity against Candida albicans ATCC 10231 assessed as lowest concentration required for total inhibition by broth dilution assay; assay type: functional; settings: read-out: MIC100; summary of the method: as §1
Candida albicans [6] = assay: Antifungal activity against Candida albicans in mouse vaginal infection model compound applied intravaginally as 2% formulation in an aqueous propylene glycol cream for 4 days bid; assay type: functional, organism-based; settings: Vagina
Summary of the method: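 Mice with vaginal C. albicans infection, following Wildfeuer's method. The compound was applied intravaginally as a 2% formulation in an aqueous propylene glycol cream, twice daily for 4 days. Read-out was animals cured over total number infected.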

Compound	MIC (Epidermophyton floccosum)	deltaRm [1]	MIC (Staphylococcus aureus)	MIC [2]	MIC (Nannizzia gypsea)	MIC (Candida albicans [3])	MIC [4]	MIC (Cutibacterium acnes)	MIC (Cryptococcus neoformans)	MIC (Enterococcus faecalis)	MIC (Pasteurella multocida)	MIC (Candida albicans [5])	Activity (Candida albicans [6])	MIC100 (Staphylococcus aureus)	MIC100 [4]	MIC100 (Cutibacterium acnes)	MIC100 (Enterococcus faecalis)	MIC100 (Pasteurella multocida)
CCCCCCCCOC(=O)SC(Cn1ccnc1)c1ccc(Cl)cc1Cl.O=[N+]([O-])O (stereo unspecified)	< 0.1 µg/mL	0.82	1 µg/mL	10 µg/mL	30 µg/mL	> 300 µg/mL	10 µg/mL	100 µg/mL	< 1 µg/mL	30 µg/mL	1 µg/mL	> 300 µg/mL						
Cc1ccc(C(=O)SC(Cn2ccnc2)c2ccc(Cl)cc2Cl)cc1.O=[N+]([O-])O (stereo unspecified)	< 0.1 µg/mL	-0.09		10 µg/mL	30 µg/mL	10 µg/mL			< 1 µg/mL			10 µg/mL						
CCCCCCCC(=O)OC(Cn1ccnc1)c1ccc(Cl)cc1Cl.O=[N+]([O-])O (stereo unspecified)	< 0.1 µg/mL	0.1		10 µg/mL	10 µg/mL	30 µg/mL			< 1 µg/mL			30 µg/mL	inactive					
O=[N+]([O-])O.S=C(OC1CCCCC1)SC(Cn1ccnc1)c1ccc(Cl)cc1Cl (stereo unspecified)	< 0.1 µg/mL	0.43		3 µg/mL	3 µg/mL	3 µg/mL			< 1 µg/mL			3 µg/mL						
CCCOC(=S)SC(Cn1ccnc1)c1ccc(Cl)cc1Cl.O=[N+]([O-])O (stereo unspecified)	< 0.1 µg/mL	-0.03		10 µg/mL	10 µg/mL	30 µg/mL			< 0.3 µg/mL			100 µg/mL	Active					
CC(=O)SC(Cn1ccnc1)c1ccc(Cl)cc1Cl.O=[N+]([O-])O (stereo unspecified)	1 µg/mL			100 µg/mL	100 µg/mL	300 µg/mL			10 µg/mL			300 µg/mL						
CCCCCCCCOC(=O)OC(Cn1ccnc1)c1ccc(Cl)cc1Cl.O=[N+]([O-])O (stereo unspecified)	< 0.1 µg/mL	0.4		10 µg/mL	10 µg/mL	30 µg/mL			3 µg/mL			300 µg/mL						
O=C(Cc1ccc(F)cc1)SC(Cn1ccnc1)c1ccc(Cl)cc1Cl.O=[N+]([O-])O (stereo unspecified)	< 0.1 µg/mL			30 µg/mL	30 µg/mL	100 µg/mL			< 1 µg/mL			100 µg/mL						
CCCCCCCCOC(=S)SC(Cn1ccnc1)c1ccc(Cl)cc1Cl.O=[N+]([O-])O (stereo unspecified)	1 µg/mL	1.23	> 100 µg/mL	30 µg/mL	30 µg/mL	100 µg/mL	30 µg/mL	100 µg/mL	< 1 µg/mL	1 µg/mL	1 µg/mL	100 µg/mL						
CCCSC(=O)OC(Cn1ccnc1)c1ccc(Cl)cc1Cl.O=C(O)C(=O)O (stereo unspecified)	< 0.1 µg/mL			30 µg/mL	30 µg/mL	300 µg/mL			3 µg/mL			300 µg/mL						
CCCCOC(=S)SC(Cn1ccnc1)c1ccc(Cl)cc1Cl.O=[N+]([O-])O (stereo unspecified)	< 0.1 µg/mL	0.19		3 µg/mL	3 µg/mL	10 µg/mL			1 µg/mL			30 µg/mL	Active					
O=C(SC(Cn1ccnc1)c1ccc(Cl)cc1Cl)c1ccccc1Cl.O=[N+]([O-])O (stereo unspecified)	< 0.1 µg/mL	-0.35	10 µg/mL	10 µg/mL	10 µg/mL	30 µg/mL	100 µg/mL	> 100 µg/mL	< 1 µg/mL	30 µg/mL	1 µg/mL	30 µg/mL						
O=C(OC(Cn1ccnc1)c1ccc(Cl)cc1Cl)c1ccc(Cl)cc1Cl.O=[N+]([O-])O (stereo unspecified)	< 0.1 µg/mL	-0.24		30 µg/mL	30 µg/mL	300 µg/mL			3 µg/mL			300 µg/mL						
CC(C)COC(=S)SC(Cn1ccnc1)c1ccc(Cl)cc1Cl.O=[N+]([O-])O (stereo unspecified)	< 0.1 µg/mL	0.17		3 µg/mL	3 µg/mL	10 µg/mL			< 0.3 µg/mL			30 µg/mL						
CCCCCCC(=O)OC(Cn1ccnc1)c1ccc(Cl)cc1Cl.O=[N+]([O-])O (stereo unspecified)	< 0.1 µg/mL	-0.16		30 µg/mL	30 µg/mL	100 µg/mL			3 µg/mL			100 µg/mL						
O=C(Sc1ccccc1)SC(Cn1ccnc1)c1ccc(Cl)cc1Cl.O=[N+]([O-])O (stereo unspecified)	< 0.1 µg/mL	-0.02	10 µg/mL	10 µg/mL	3 µg/mL	100 µg/mL	100 µg/mL	> 100 µg/mL	< 1 µg/mL	30 µg/mL	3 µg/mL	100 µg/mL						

Compound	MIC (Epidermophyton floccosum)	deltaRm [1]	MIC (Staphylococcus aureus)	MIC [2]	MIC (Nannizzia gypsea)	MIC (Candida albicans [3])	MIC [4]	MIC (Cutibacterium acnes)	MIC (Cryptococcus neoformans)	MIC (Enterococcus faecalis)	MIC (Pasteurella multocida)	MIC (Candida albicans [5])	Activity (Candida albicans [6])	MIC100 (Staphylococcus aureus)	MIC100 [4]	MIC100 (Cutibacterium acnes)	MIC100 (Enterococcus faecalis)	MIC100 (Pasteurella multocida)
CCCCCCCCCCCC(=O)OC(Cn1ccnc1)c1ccc(Cl)cc1Cl.O=[N+]([O-])O (stereo unspecified)	1 µg/mL	1.1	10 µg/mL	> 100 µg/mL	> 100 µg/mL	> 300 µg/mL	10 µg/mL	> 100 µg/mL	< 1 µg/mL	100 µg/mL	1 µg/mL	> 300 µg/mL						
O=C(Cc1ccc(Cl)cc1)SC(Cn1ccnc1)c1ccc(Cl)cc1Cl.O=[N+]([O-])O (stereo unspecified)	< 0.1 µg/mL			30 µg/mL	> 30 µg/mL	100 µg/mL			< 1 µg/mL			100 µg/mL						
CC(C)OC(=S)SC(Cn1ccnc1)c1ccc(Cl)cc1Cl.O=[N+]([O-])O (stereo unspecified)	< 0.1 µg/mL	-0.14		10 µg/mL	10 µg/mL	30 µg/mL			< 0.3 µg/mL			100 µg/mL						
O=C(OC(Cn1ccnc1)c1ccc(Cl)cc1Cl)c1ccc(Cl)cc1.O=[N+]([O-])O (stereo unspecified)	< 0.1 µg/mL	-0.39		30 µg/mL	100 µg/mL	300 µg/mL			3 µg/mL			300 µg/mL	inactive					
O=C(O)C(=O)O.S=C(OCc1ccccc1)SC(Cn1ccnc1)c1ccc(Cl)cc1Cl (stereo unspecified)	< 0.1 µg/mL	-0.21		1 µg/mL	10 µg/mL	10 µg/mL			< 0.3 µg/mL			30 µg/mL						
CC(C)(C)c1ccc(C(=O)OC(Cn2ccnc2)c2ccc(Cl)cc2Cl)cc1.O=C(O)C(=O)O (stereo unspecified)	1 µg/mL	0.16		10 µg/mL	10 µg/mL	10 µg/mL			3 µg/mL			10 µg/mL						
GENTAMICIN														1 µg/mL	30 µg/mL	1 µg/mL	30 µg/mL	< 0.1 µg/mL
CCCCCOC(=S)SC(Cn1ccnc1)c1ccc(Cl)cc1.O=C(O)C(=O)O (stereo unspecified)	0.3 µg/mL	0.22		10 µg/mL	3 µg/mL	30 µg/mL			3 µg/mL			30 µg/mL						
CCCCOC(=O)SC(Cn1ccnc1)c1ccc(Cl)cc1Cl.O=[N+]([O-])O (stereo unspecified)	< 0.1 µg/mL	-0.14		10 µg/mL	30 µg/mL	30 µg/mL			< 0.3 µg/mL			30 µg/mL						
O=C(/C=C/c1ccc(Cl)cc1)OC(Cn1ccnc1)c1ccc(Cl)cc1Cl.O=[N+]([O-])O (stereo unspecified)	< 0.1 µg/mL			10 µg/mL	10 µg/mL	> 300 µg/mL			< 1 µg/mL			> 300 µg/mL						
CCCCCOC(=S)SC(Cn1ccnc1)c1ccc(Cl)cc1Cl.O=[N+]([O-])O (stereo unspecified)	< 0.1 µg/mL	0.37	3 µg/mL	3 µg/mL	3 µg/mL	3 µg/mL	100 µg/mL	> 100 µg/mL	< 1 µg/mL	10 µg/mL	1 µg/mL	3 µg/mL						
CCCCCCOC(=O)OC(Cn1ccnc1)c1ccc(Cl)cc1Cl.O=[N+]([O-])O (stereo unspecified)	< 0.3 µg/mL	-0.17		30 µg/mL	30 µg/mL	100 µg/mL			30 µg/mL			100 µg/mL						
O=C(Cc1ccccc1)SC(Cn1ccnc1)c1ccc(Cl)cc1Cl.O=[N+]([O-])O (stereo unspecified)	< 0.1 µg/mL	-0.43		30 µg/mL	30 µg/mL	100 µg/mL			< 1 µg/mL			100 µg/mL						
CC(C)(C)SC(=O)SC(Cn1ccnc1)c1ccc(Cl)cc1Cl.O=[N+]([O-])O (stereo unspecified)	< 0.1 µg/mL	0.05	3 µg/mL	3 µg/mL	10 µg/mL	30 µg/mL	100 µg/mL	100 µg/mL	3 µg/mL	10 µg/mL	1 µg/mL	30 µg/mL						
O=C(/C=C/c1ccccc1)SC(Cn1ccnc1)c1ccc(Cl)cc1Cl.O=[N+]([O-])O (stereo unspecified)	< 0.1 µg/mL	-0.08		10 µg/mL	30 µg/mL	10 µg/mL			< 1 µg/mL			10 µg/mL						
O=C(Cc1ccc(Cl)cc1)OC(Cn1ccnc1)c1ccc(Cl)cc1Cl.O=[N+]([O-])O (stereo unspecified)	< 0.1 µg/mL	-0.41		30 µg/mL	100 µg/mL	100 µg/mL			3 µg/mL			100 µg/mL						
